Test results reported in ChEMBL document CHEMBL1122702, “Radiohalogen-labeled imaging agents. 3. Compounds for measurement of brain blood flow by emission tomography” (J Med Chem, 1984).

Assays:
Format in all cases: ADME, organism-based
Rattus norvegicus [1] = species: Rattus norvegicus; experiment: Ratio of distribution of the [131I]-labeled compound at 30 min in rat kidney over uptake in blood; settings: other tissue, 0.5 h
Outline: (§1)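 Male Sprague-Dawley rats (200–300 g, fed ad libitum), ether-anesthetized, got a tail-vein bolus of 0.2 mL saline containing 10–20 μCi 131I compound and were decapitated at the stated time. Organs were weighed and gamma-counted against a serially diluted external standard. Organ/blood ratio was calculated from % dose per gram of organ. Animal numbers per time point were 1–4.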

Rattus norvegicus [2] = species: Rattus norvegicus; experiment: Ratio of distribution of the [131I]-labeled compound at 5 min in rat heart over uptake in blood; settings: other tissue; outline: as §1
Rattus norvegicus [3] = species: Rattus norvegicus; experiment: The uptake of the 131 I-labeled compound at 30 min was evaluated in rat brain as Percent of injected dose in the total organ; settings: in vivo, 0.5 h
Outline: (§2)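 Male Sprague-Dawley rats (200–300 g, free access to food and water), lightly ether-anesthetized and restrained, received a 0.2 mL saline tail-vein bolus of 10–20 μCi 131I-labeled compound. They were decapitated at the stated time, and organs were excised, weighed and gamma-counted. Percent injected dose was determined against a calibrated external standard made by serial dilution of the injectate. n = 1–4 rats.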

Rattus norvegicus [4] = species: Rattus norvegicus; experiment: The uptake of the 131 I-labeled compound at 30 min was evaluated in rat blood as Percent of injected dose per gram in the organ; settings: in vivo, 0.5 h; outline: as §2
Rattus norvegicus [5] = species: Rattus norvegicus; experiment: The uptake of the 131 I-labeled compound at 5 min was evaluated in rat heart as Percent of injected dose per gram in the organ; settings: in vivo; outline: as §2
Rattus norvegicus [6] = species: Rattus norvegicus; experiment: The uptake of the 131 I-labeled compound at 5 min was evaluated in rat lung as Percent of injected dose per gram in the organ; settings: in vivo; outline: as §2
Rattus norvegicus [7] = species: Rattus norvegicus; experiment: Ratio of distribution of the [131I]-labeled compound at 30 min in rat liver over uptake in blood; settings: other tissue, 0.5 h; outline: as §1
Rattus norvegicus [8] = species: Rattus norvegicus; experiment: The uptake of the 131 I-labeled compound at 5 min was evaluated in rat kidney as Percent of injected dose per gram in the organ; settings: in vivo; outline: as §2
Rattus norvegicus [9] = species: Rattus norvegicus; experiment: Ratio of distribution of the [131I]-labeled compound at 30 min in rat brain over uptake in blood; settings: 0.5 h; outline: as §1
Rattus norvegicus [10] = species: Rattus norvegicus; experiment: The uptake of the 131 I-labeled compound at 5 min was evaluated in rat liver as Percent of injected dose in the total organ; settings: in vivo; outline: as §2
Rattus norvegicus [11] = species: Rattus norvegicus; experiment: Ratio of distribution of the [131I]-labeled compound at 30 min in rat heart over uptake in blood; settings: other tissue, 0.5 h; outline: as §1
Rattus norvegicus [12] = species: Rattus norvegicus; experiment: The uptake of the 131 I-labeled compound at 30 min was evaluated in rat liver as Percent of injected dose in the total organ; settings: in vivo, 0.5 h; outline: as §2
Rattus norvegicus [13] = species: Rattus norvegicus; experiment: Ratio of distribution of the [131I]-labeled compound at 5 min in rat liver over uptake in blood; settings: other tissue; outline: as §1
Rattus norvegicus [14] = species: Rattus norvegicus; experiment: The uptake of the 131 I-labeled compound at 5 min was evaluated in rat heart as Percent of injected dose in the total organ; settings: in vivo; outline: as §2
Rattus norvegicus [15] = species: Rattus norvegicus; experiment: The uptake of the 131 I-labeled compound at 5 min was evaluated in rat blood as Percent of injected dose per gram in the organ; settings: in vivo; outline: as §2
Rattus norvegicus [16] = species: Rattus norvegicus; experiment: The uptake of the 131 I-labeled compound at 5 min was evaluated in rat brain as Percent of injected dose per gram in the organ; settings: in vivo; outline: as §2
Rattus norvegicus [17] = species: Rattus norvegicus; experiment: The uptake of the 131 I-labeled compound at 30 min was evaluated in rat kidney as Percent of injected dose per gram in the organ; settings: in vivo, 0.5 h; outline: as §2
Rattus norvegicus [18] = species: Rattus norvegicus; experiment: The uptake of the 131 I-labeled compound at 30 min was evaluated in rat heart as Percent of injected dose in the total organ; settings: in vivo, 0.5 h; outline: as §2
Rattus norvegicus [19] = species: Rattus norvegicus; experiment: Ratio of distribution of the [131I]-labeled compound at 5 min in rat brain over uptake in blood; outline: as §1
Rattus norvegicus [20] = species: Rattus norvegicus; experiment: Ratio of distribution of the [131I]-labeled compound at 5 min in rat kidney over uptake in blood; settings: other tissue; outline: as §1
Rattus norvegicus [21] = species: Rattus norvegicus; experiment: The uptake of the 131 I-labeled compound at 30 min was evaluated in rat heart as Percent of injected dose per gram in the organ; settings: in vivo, 0.5 h; outline: as §2
Rattus norvegicus [22] = species: Rattus norvegicus; experiment: The uptake of the 131 I-labeled compound at 30 min was evaluated in rat lung as Percent of injected dose per gram in the organ; settings: in vivo, 0.5 h; outline: as §2
Rattus norvegicus [23] = species: Rattus norvegicus; experiment: The uptake of the 131 I-labeled compound at 30 min was evaluated in rat liver as Percent of injected dose per gram in the organ; settings: in vivo, 0.5 h; outline: as §2
Rattus norvegicus [24] = species: Rattus norvegicus; experiment: Ratio of distribution of the [131I]-labeled compound at 5 min in rat lung over uptake in blood; settings: other tissue; outline: as §1
Rattus norvegicus [25] = species: Rattus norvegicus; experiment: Ratio of distribution of the [131I]-labeled compound at 30 min in rat lung over uptake in blood; settings: other tissue, 0.5 h; outline: as §1
Rattus norvegicus [26] = species: Rattus norvegicus; experiment: The uptake of the 131 I-labeled compound at 5 min was evaluated in rat kidney as Percent of injected dose in the total organ; settings: in vivo; outline: as §2
Rattus norvegicus [27] = species: Rattus norvegicus; experiment: The uptake of the 131 I-labeled compound at 5 min was evaluated in rat liver as Percent of injected dose per gram in the organ; settings: in vivo; outline: as §2
Rattus norvegicus [28] = species: Rattus norvegicus; experiment: The uptake of the 131 I-labeled compound at 30 min was evaluated in rat kidney as Percent of injected dose in the total organ; settings: in vivo, 0.5 h; outline: as §2
Rattus norvegicus [29] = species: Rattus norvegicus; experiment: The uptake of the 131 I-labeled compound at 5 min was evaluated in rat brain as Percent of injected dose in the total organ; settings: in vivo; outline: as §2
Rattus norvegicus [30] = species: Rattus norvegicus; experiment: The uptake of the 131 I-labeled compound at 30 min was evaluated in rat brain as Percent of injected dose per gram in the organ; settings: in vivo, 0.5 h; outline: as §2

With COc1cc(CC(C)NO)c(OC)cc1I (stereo not given) the Ratio (Rattus norvegicus [1]) was 7.5, the Ratio (Rattus norvegicus [2]) was 3.6 and the Dose (Rattus norvegicus [3]) was 1.2%. It also gave a Dose (Rattus norvegicus [4]) of 0.16%, a Dose (Rattus norvegicus [5]) of 0.66% and a Dose (Rattus norvegicus [6]) of 2%. The Ratio (Rattus norvegicus [7]) was 4.5, the Dose (Rattus norvegicus [8]) was 1.4% and the Ratio (Rattus norvegicus [9]) was 3.9. For the same compound, the Dose (Rattus norvegicus [10]) was 8.6%, the Ratio (Rattus norvegicus [11]) was 1.9 and the Dose (Rattus norvegicus [12]) was 6.6%. It also gave a Ratio (Rattus norvegicus [13]) of 9.5, a Dose (Rattus norvegicus [14]) of 0.8% and a Dose (Rattus norvegicus [15]) of 0.19%. It also gave a Dose (Rattus norvegicus [16]) of 0.69%, a Dose (Rattus norvegicus [17]) of 1.2% and a Dose (Rattus norvegicus [18]) of 0.24%. The Ratio (Rattus norvegicus [19]) was 3.6, the Ratio (Rattus norvegicus [20]) was 6.8 and the Dose (Rattus norvegicus [21]) was 0.3%. For the same compound, the Dose (Rattus norvegicus [22]) was 3.3%, the Dose (Rattus norvegicus [23]) was 0.72% and the Ratio (Rattus norvegicus [24]) was 12. For the same compound, the Ratio (Rattus norvegicus [25]) was 21, the Dose (Rattus norvegicus [26]) was 2.5% and the Dose (Rattus norvegicus [27]) was 1.5%. The Dose (Rattus norvegicus [28]) was 2.1%, the Dose (Rattus norvegicus [29]) was 1.2% and the Dose (Rattus norvegicus [30]) was 0.63%.
